From ChEMBL document CHEMBL5113504, “Discovery of potent benzoxaborole inhibitors against SARS-CoV-2 main and dengue virus proteases” (Eur J Med Chem, 2022)
Calls of active or inactive are those of the source. No cut-off for these calls is given here.

Experiments:
[1] = target: T1, Replicase polyprotein 1ab (Severe acute respiratory syndrome coronavirus 2, UniProt P0DTD1); assay: Inhibition of C-terminal His tagged SARS CoV-2 main protease transfected in Escherichia coli BL21 (DE3) using 2-Abz-Ser-AlaVal-Leu-Gln-Ser-Gly-Tyr(3-NO2)-Arg-OH as substrate preincubated for 15 mins followed by substrate addition and measured after 15 mins by FRET assay
[2] = target: Replicase polyprotein 1ab (Severe acute respiratory syndrome coronavirus 2) (UniProt P0DTD1); assay: Inhibition of C-terminal His tagged SARS CoV-2 main protease transfected in Escherichia coli BL21 (DE3) using 2-Abz-Ser-AlaVal-Leu-Gln-Ser-Gly-Tyr(3-NO2)-Arg-OH as substrate at 50 uM preincubated for 15 mins followed by substrate addition and measured after 15 mins by FRET assay relative to control; conditions: time 30.0 min
[3] = tested on: HeLa; assay: Cytotoxicity against human HeLa cells expressing luciferase-based DENV-2 protease reporter system assessed as reduction in cell viability by celltiter-blue assay; type: toxicity
Summary of the method: (§1)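 CellTiter-Blue viability in HeLa reporter cells or Huh-7 cells, on plates run in parallel with the reporter or titer-reduction assay under the same treatment; each concentration in triplicate.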

[4] = Permeability of compound in PBS at pH 7.4 measured after 5 hrs by HPLC-UV based PAMPA assay; type: ADME; conditions: pH 7.4, 5 h
[5] = target: T2, Genome polyprotein (dengue virus type 2, UniProt P29990); assay: Inhibition of full length DENV2 NS2B-NS3 protease in human HeLa cells expressing luciferase reporter gene incubated for 24 hrs by luminescence analysis; type: cell-based
Summary of the method: (§2)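 Stable DENV2pro reporter HeLa cells seeded at 2×10^4 per well and dosed immediately; 24 h at 37 °C, lysed 15 min, coelenterazine (2.75 μM in PBS) injected, luminescence read 5 s. Triplicates; % inhibition vs untreated cells; EC50 by 4-parameter fit with cell-free background subtraction.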

[6] = target: Genome polyprotein (dengue virus type 2) (UniProt P29990); assay: Inhibition of full length DENV2 NS2B-NS3 protease in human HeLa cells expressing luciferase reporter gene at 12.5 uM incubated for 24 hrs by luminescence analysis relative to control; type: cell-based; summary of the method: as §2
[7] = Selectivity index, ratio of EC50 for inhibition of full length DENV2 NS2B-NS3 protease in human HeLa cells expressing luciferase reporter gene to IC50 for inhibition of C-terminal His tagged SARS CoV-2 main protease transfected in Escherichia coli BL21 (DE3); type: cell-based
[8] = target: T2, Genome polyprotein; assay: Chemical stability of the compound in DENV2 NS2B-NS3 protease assay buffer assessed as DENV2 NS2B-NS3 protease-mediated amide bond cleavage by measuring reduction in AUC at 100 uM measured after 8 hrs by HPLC analysis; type: ADME; conditions: dengue virus type 2, buffer
Summary of the method: (§3)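 Compound incubated with isolated protease (SARS-CoV-2 Mpro or DENV-2 protease) in that enzyme's assay buffer for 8 h; remaining compound quantified by HPLC with UV/Vis detection (peak AUC).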

[9] = Selectivity index, ratio of CC50 for cytotoxicity against human HeLa cells expressing luciferase-based DENV-2 protease reporter system to EC50 for inhibition of full length DENV2 NS2B-NS3 protease in human HeLa cells expressing luciferase reporter gene; type: toxicity, cell-based; conditions: read-out: Ratio CC50/EC50
[10] = tested on: HeLa; assay: Cytotoxicity against human HeLa cells expressing renilla luciferase reporter construct assessed as reduction in cell viability at 12.5 uM by luciferase based analysis; type: toxicity
[11] = tested on: dengue virus type 2; assay: Antiviral activity against Dengue virus serotype 2 infected in Huh-7 cells assessed as reduction in virus titer at 12.5 uM incubated for 48 hrs followed by infection of Vero E6 cells with supernatant and measured after 7 days by crystal violet staining based analysis relative to control; type: functional; design: scale not given: the % may be the effect or the level left; conditions: time 9 day
Summary of the method: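 Huh-7 cells (1×10^4/well, overnight) infected with DENV-2 at MOI 1 for 2 h, medium changed, compound added; 48 h, triplicate supernatants pooled. Titer by plaque assay: Vero E6 infected 1 h with 10^-1 to 10^-6 dilutions, plaque medium 7 days, formaldehyde-fixed, crystal violet stained, plaques counted.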

[12] = tested on: Huh-7; assay: Cytotoxicity against human Huh-7 cells infected with Dengue virus serotype 2 assessed as reduction in cell viability by celltiter-blue assay; type: toxicity, cell-based; summary of the method: as §1
[13] = target: Replicase polyprotein 1ab (Severe acute respiratory syndrome coronavirus 2) (UniProt P0DTD1); assay: Inhibition of C-terminal His tagged SARS CoV-2 main protease transfected in Escherichia coli BL21 (DE3) at 50 uM incubated in presence of DTT
Summary of the method: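 Mpro fluorogenic inhibition assay repeated with 1 mM DTT added to the assay buffer.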

[14] = target: Replicase polyprotein 1ab (Severe acute respiratory syndrome coronavirus 2) (UniProt P0DTD1); assay: Binding affinity to C-terminal His tagged SARS CoV-2 main protease transfected in Escherichia coli BL21 (DE3) assessed as covalent bond formation by measuring mass adduct at 100 uM by ESI-TOF analysis
Summary of the method: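 Compounds at 100 μM incubated with active Mpro (3 μM) in 50 mM Tris-HCl pH 7.4, 100 mM NaCl, 20% v/v ethylene glycol, 0.0016% Brij 58; adducts sought by LC-ESI-TOF MS, C18 column, water/acetonitrile with 0.1% formic acid gradient, negative mode.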

[15] = target: T1, Replicase polyprotein 1ab; assay: Chemical stability of the compound in SARS-CoV-2 main protease assay buffer assessed as SARS-CoV-2 main protease-mediated amide bond cleavage at 100 uM measured after 8 hrs by HPLC based UV-Vis analysis; type: ADME; conditions: severe acute respiratory syndrome coronavirus 2, buffer; summary of the method: as §3

Row | Structure (SMILES) | inhibition [2] [%] | CC50 [3] [µM] | EC50 [5] [µM] | inhibition [6] [%] | also measured
1 | O=C(Oc1cncc(Cl)c1)c1cccs1 | 95 | – | – | – | IC50 [1]: 1.7 µM
2 | N#Cc1ccc(COc2cccc(C(=O)Nc3ccc4c(c3)B(O)OC4)c2)cc1 | 43.4 | > 200 | – | – | permeability [4]: Permeable
3 | O=C(NCc1ccc(B(O)O)cc1)c1cccc(OCc2ccccc2)c1 | 18.5 | > 50 | 14 | 29.3 | Ratio [7]: 5
4 | O=C(Nc1ccccc1)Nc1ccc2c(c1)B(O)OC2 | 15.9 | > 200 | 22.5 | 31 | –
5 | O=C(Nc1ccc2c(c1)B(O)OC2)c1cccc(OCc2ccc(Cl)cc2)c1 | 43.5 | 75.3 | – | – | Stability [8]: Stable
6 | O=C(Nc1ccc2c(c1)B(O)OC2)c1cccc(OCc2c(Cl)cccc2Cl)c1 | 32.6 | 39.7 | – | – | selectivity ratio [9]: 74; permeability [4]: Permeable
7 | CC(C(=O)Nc1ccc2c(c1)B(O)OC2)c1cccc(Oc2ccccc2)c1 (stereo not drawn) | 19 | > 50 | 3.1 | 76.7 | –
8 | O=C(Nc1ccc2c(c1)B(O)OC2)c1cccc(OCC2CCCCC2)c1 | 29.3 | 123 | – | 79.1 | –
9 | OB1OCc2ccccc21 [BENZOXABOROLE] | < 10 | > 100 | – | < 10 | Activity [10]: Non-Toxic
10 | O=C(Nc1ccc2c(c1)B(O)OC2)c1ccc(Oc2ccccc2)cc1 | 19.5 | > 50 | 3.5 | 79.7 | permeability [4]: Permeable; Stability [8]: Stable
11 | Cc1cccc(COc2cccc(C(=O)Nc3ccc4c(c3)B(O)OC4)c2)c1 | 55.5 | 72.6 | – | 85.2 | IC50 [1]: 59.8 µM; Activity [11]: 72.6%; Activity [12]: Non-Toxic
12 | O=C(Nc1ccc2c(c1)B(O)OC2)c1ccc(OCc2ccc(Cl)cc2)cc1 | 20.4 | > 50 | 14.5 | 31.3 | permeability [4]: Permeable; Stability [8]: Stable
13 | O=C(Nc1ccc2c(c1)B(O)OC2)c1cccc(NCc2ccccc2)c1 | 46.9 | 144 | 5.2 | 73.6 | IC50 [1]: 56.9 µM
14 | O=C(Nc1ccc2c(c1)B(O)OC2)c1ccc(C(F)(F)F)cc1 | 21 | > 50 | – | < 10 | Activity [10]: Non-Toxic
15 | COc1cccc(COc2cccc(C(=O)Nc3ccc4c(c3)B(O)OC4)c2)c1 | 45.7 | > 200 | – | 90 | –
16 | COc1cccc(C(=O)Nc2ccc3c(c2)B(O)OC3)c1 | 24.3 | > 100 | 6.4 | 60.1 | –
17 | O=S(=O)(Nc1ccc2c(c1)B(O)OC2)c1ccc(Cl)cc1 | < 10 | > 50 | 9.2 | 51.6 | permeability [4]: Permeable
18 | N#Cc1ccc(CNc2ccc3c(c2)B(O)OC3)cc1 | < 10 | > 100 | – | 41.8 | –

Row | Structure (SMILES) | inhibition [2] [%] | CC50 [3] [µM] | EC50 [5] [µM] | inhibition [6] [%] | also measured
19 | CN(c1ccc2c(c1)B(O)OC2)S(=O)(=O)c1ccc(Cl)cc1 | < 10 | > 50 | > 50 | 24.2 | Activity [10]: Non-Toxic
20 | O=C(Nc1ccc2c(c1)B(O)OC2)c1ccc(OCc2ccccc2)cc1 | 39.6 | > 50 | 8.8 | 54.4 | –
21 | O=C(Nc1ccc2c(c1)B(O)OC2)c1ccccc1OCc1ccccc1 | 40.6 | > 50 | 6.1 | 66.7 | permeability [4]: Permeable
22 | O=C(Nc1ccc2c(c1)B(O)OC2)c1ccc(N2CCOCC2)cc1 | 12.7 | > 50 | 17.1 | 41.1 | Activity [10]: Non-Toxic
23 | O=C(Nc1ccc2c(c1)B(O)OC2)c1cccc(Oc2ccccc2)c1 | 34.6 | > 50 | 6.4 | 77.4 | –
24 | OB1OCc2cc(F)ccc21 [TAVABOROLE] | < 10 | > 50 | – | 15.3 | –
25 | N=C(N)Nc1ccc2c(c1)B(O)OC2 | 88 | > 100 | – | < 10 | IC50 [1]: 10 µM; inhibition [13]: Active; Activity [10]: Non-Toxic; permeability [4]: Impermeable
26 | CCCCCC(=O)Nc1ccc2c(c1)B(O)OC2 | < 10 | > 200 | 19.2 | 37.2 | –
27 | Nc1ccc2c(c1)B(O)OC2 | 17.5 | > 100 | – | < 10 | Activity [10]: Non-Toxic
28 | Cc1onc(-c2ccc(F)cc2)c1C(=O)Nc1ccc2c(c1)B(O)OC2 | < 10 | > 100 | 21.6 | 32.6 | Activity [10]: Non-Toxic
29 | CC(C)(C)NC(=O)N[C@H](C(=O)N1C[C@H]2[C@@H]([C@H]1C(=O)NC(CC1CCC1)C(=O)C(N)=O)C2(C)C)C(C)(C)C (stereo partly drawn) | 70.8 | – | – | – | Activity [14]: Active
30 | O=C(Nc1cccc(C(=O)Nc2ccc3c(c2)B(O)OC3)c1)c1ccccc1 | 45.6 | > 200 | 13.1 | 51.5 | IC50 [1]: 52.3 µM; Stability [15]: Stable
31 | O=C(Nc1ccc2c(c1)B(O)OC2)OCc1ccccc1 | < 10 | > 50 | 4 | 67.5 | –
32 | Nc1ccc(C(=O)Nc2ccc3c(c2)B(O)OC3)cc1 | 39.7 | > 200 | – | 14.3 | –
33 | O=C(Nc1cccc(B(O)O)c1)c1cccc(OCc2ccccc2)c1 | < 10 | > 50 | 12.5 | 65.1 | Ratio [7]: 5; Activity [10]: Non-Toxic; permeability [4]: Permeable
34 | O=[N+]([O-])c1ccc2c(c1)B(O)OC2 | < 10 | > 100 | – | 14.5 | –
35 | O=C(Nc1ccc2c(c1)B(O)OC2)c1cccc(OCc2ccccc2)n1 | 99.6 | 124 | – | – | IC50 [1]: 38.5 µM
